In ChEMBL document CHEMBL4837193 (Eur J Med Chem, 2021):
Activity calls are given as the source filed them. The calls are words filed in the database; no cut-off is given here.

Legend:
HeLa [1] = test: Antiproliferative activity against human HeLa cells assessed as cell growth inhibition after 48 hrs by MTT assay; assay type: functional, cell-based
Method in brief: (§1)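 Cells grown at 37 °C with CO2 in RPMI-1640 or DMEM plus 10% FBS. Seeded at 2 × 10³ per well, attached 24 h, then medium changed. Compound exposure 48 h at 37 °C, DMSO 0.1% as vehicle. MTT added and incubated a further 4 h. Crystals dissolved, absorbance read at 570 nm. IC50 from curve fitting, mean ± SD of three independent experiments.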

HCT-116 = test: Antiproliferative activity against human HCT-116 cells assessed as cell growth inhibition after 48 hrs by MTT assay; assay type: functional, cell-based; conditions: HCT-116, 48 h; method in brief: as §1
A549 = test: Antiproliferative activity against human A549 cells assessed as cell growth inhibition after 48 hrs by MTT assay; assay type: functional, cell-based; conditions: A549, 48 h; method in brief: as §1
HT-29 = test: Antiproliferative activity against human HT29 cells assessed as cell growth inhibition after 48 hrs by MTT assay; assay type: functional, cell-based; conditions: HT-29, 48 h
HepG2 = test: Antiproliferative activity against human HepG2 cells assessed as cell growth inhibition after 48 hrs by MTT assay; assay type: functional, cell-based; conditions: HepG2, 48 h; method in brief: as §1
HEK293 = test: Antiproliferative activity against human HEK293 cells assessed as cell growth inhibition after 48 hrs by MTT assay; assay type: cell-based; conditions: HEK293, 48 h; method in brief: as §1
T47D = test: Antiproliferative activity against human T47D cells assessed as cell growth inhibition after 48 hrs by MTT assay; assay type: functional, cell-based
Tubulin (Homo sapiens) [2] = biological target: T1, Tubulin (Homo sapiens) (UniProt P68371+Q9H4B7+P0DPH7+P68366+Q13509+Q71U36+P04350+Q3ZCM7+P07437+P68363+Q9BQE3+Q6PEY2+Q13885+Q9BVA1+Q9BUF5); test: Inhibition of tubulin polymerization (unknown origin) at 10 uM measured after 30 mins every 1 min for 20 mins by spectrophotometric method; assay type: protein-complex assay
Method in brief: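 Tubulin at 2 mg/mL in PEM buffer (100 mM PIPES pH 6.9, 1 mM MgCl2, 1 mM EGTA, 5% glycerol) preincubated on ice with compound or DMSO, then GTP added. After 0.5 h, A340 read every 1 min for 20 min at 37 °C. Plateau values used. Single-point inhibition at 10 µM; IC50 is the concentration halving polymerization at 20 min, mean ± SD of three experiments.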

HeLa [3] = test: Induction of apoptosis in human HeLa cells assessed as early apoptotic cells at 60 nM after 24 hrs by AnnexinV/PI-staining based flow cytometry (reference value: 2.87%)
HeLa [4] = test: Induction of apoptosis in human HeLa cells assessed as increase in cleaved PARP level incubated for 24 hrs by Western blot analysis; assay type: functional, cell-based
Method in brief: (§2)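 HeLa cells treated as for cell-cycle analysis (30, 60, 120 nM, 24 h), then lysed and protein quantified. Lysates boiled 5 min, run on SDS-PAGE and transferred to PVDF. Membranes blocked in 5% skim milk 1 h at RT, primary antibodies overnight at 4 °C, β-actin/GAPDH as loading controls. Secondary antibody 1:4000 for 2 h at RT. Mean ± SD of three independent experiments.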

HeLa [5] = test: Induction of apoptosis in human HeLa cells assessed as necrotic cells at 30 nM after 24 hrs by AnnexinV/PI-staining based flow cytometry (reference value: 0.093 %)
HeLa [6] = test: Cell cycle arrest in human HeLa cells assessed as increase in cells accumulation at G2/M phase at 60 nM measured after 24 hrs by propidium iodide staining based flow cytometric analysis (reference value: 12.49 %); assay type: functional
HeLa [7] = test: Induction of apoptosis in human HeLa cells assessed as early apoptotic cells at 30 nM after 24 hrs by AnnexinV/PI-staining based flow cytometry (reference value: 2.87%)
HeLa [8] = test: Induction of apoptosis in human HeLa cells assessed as late apoptotic cells at 60 nM after 24 hrs by AnnexinV/PI-staining based flow cytometry (reference value: 0.884 %)
HeLa [9] = test: Induction of apoptosis in human HeLa cells assessed as late apoptotic cells at 120 nM after 24 hrs by AnnexinV/PI-staining based flow cytometry (reference value: 0.884 %)
HeLa [10] = test: Cell cycle arrest in human HeLa cells assessed as increase in cells accumulation at G2/M phase at 120 nM measured after 24 hrs by propidium iodide staining based flow cytometric analysis (reference value: 12.49 %); assay type: functional
HeLa [11] = test: Cell cycle arrest in human HeLa cells assessed as increase in cells accumulation at G0/G1 phase at 30 nM measured after 24 hrs by propidium iodide staining based flow cytometric analysis (reference value: 67.22 %); assay type: functional
Tubulin = test: Inhibition of tubulin polymerization (unknown origin) measured afer 30 mins every 1 min for 20 mins by spectrophotometric method; assay type: protein-complex assay, Homo sapiens
Method in brief: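 Tubulin at 2 mg/mL in PEM buffer (100 mM PIPES pH 6.9, 1 mM MgCl2, 1 mM EGTA, 5% glycerol) preincubated on ice with compound or DMSO, then GTP added. After 0.5 h, A340 read every 1 min for 20 min at 37 °C. Plateau values used.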

HeLa [12] = test: Cell cycle arrest in human HeLa cells assessed as increase in cells accumulation at S phase at 30 nM measured after 24 hrs by propidium iodide staining based flow cytometric analysis (reference value: 20.29 %); assay type: functional
HeLa [13] = test: Cell cycle arrest in human HeLa cells assessed as increase in cells accumulation at S phase at 60 nM measured after 24 hrs by propidium iodide staining based flow cytometric analysis (reference value: 20.29 %); assay type: functional
HeLa [14] = test: Cell cycle arrest in human HeLa cells assessed as increase in cells accumulation at G2/M phase at 30 nM measured after 24 hrs by propidium iodide staining based flow cytometric analysis (reference value: 12.49 %); assay type: functional
HeLa [15] = test: Induction of apoptosis in human HeLa cells assessed as late apoptotic cells at 30 nM after 24 hrs by AnnexinV/PI-staining based flow cytometry (reference value: 0.884 %)
HeLa [16] = test: Induction of cell cycle arrest in human Hela cells assessed as increase in cyclin B1 expression measured after 24 hrs by Western blot analysis relative to control; assay type: functional, cell-based; conditions: dose 30-120 nM; method in brief: as §2
HeLa [17] = test: Cell cycle arrest in human HeLa cells assessed as increase in cells accumulation at G0/G1 phase at 60 nM measured after 24 hrs by propidium iodide staining based flow cytometric analysis (reference value: 49.85 %); assay type: functional
HeLa [18] = test: Induction of apoptosis in human HeLa cells assessed as necrotic cells at 60 nM after 24 hrs by AnnexinV/PI-staining based flow cytometry (reference value: 0.093 %)
HeLa [19] = test: Induction of apoptosis in human HeLa cells assessed as necrotic cells at 120 nM after 24 hrs by AnnexinV/PI-staining based flow cytometry (reference value: 0.093 %)
HeLa [20] = test: Cell cycle arrest in human HeLa cells assessed as increase in cells accumulation at G0/G1 phase at 120 nM measured after 24 hrs by propidium iodide staining based flow cytometric analysis (reference value: 67.22 %); assay type: functional
HeLa [21] = test: Induction of apoptosis in human HeLa cells assessed as effect on Bax level incubated for 24 hrs by Western blot analysis; assay type: functional, cell-based; method in brief: as §2
HeLa [22] = test: Induction of apoptosis in human HeLa cells assessed as early apoptotic cells at 120 nM after 24 hrs by AnnexinV/PI-staining based flow cytometry (reference value: 2.87%)
Tubulin (Homo sapiens) [23] = biological target: T1, Tubulin (Homo sapiens); test: Inhibition of […]colchicine binding to tubulin (unknown origin) at 4 uM incubated for 45 mins by fluorescence assay relative to control; assay type: protein-complex assay
Method in brief: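 Tubulin (4 µM) preincubated 45 min at 37 °C with test agent (20–80 µM), then colchicine (4 µM) added. After a further 45 min at 37 °C, fluorescence read at excitation 340 nm and emission 435 nm, with buffer blank subtracted.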

HeLa [24] = test: Cell cycle arrest in human HeLa cells assessed as increase in cells accumulation at S phase at 120 nM measured after 24 hrs by propidium iodide staining based flow cytometric analysis (reference value: 20.29 %); assay type: functional
HeLa [25] = test: Induction of cell cycle arrest in human Hela cells assessed as decrease in cdc2 expression measured after 24 hrs by Western blot analysis relative to control; assay type: functional, cell-based; conditions: dose 30-120 nM; method in brief: as §2

With `COc1cc(-c2nc3nccc(-c4cc5ccccc5oc4=O)n3n2)cc(OC)c1OC` the IC50 (HeLa [1]) was over 30 µM.
With `COc1ccc(-c2nc3nccc(-c4cc(OC)c(OC)c(OC)c4)n3n2)cc1NC(C)=O` the IC50 (HCT-116) was 22.4 µM, the IC50 (A549) was 34.6 µM and the IC50 (HT-29) was 1.66 µM. The IC50 (HepG2) was over 100 µM, the IC50 (HEK293) was 82.1 µM and the IC50 (T47D) was 5.67 µM. The inhibition (Tubulin (Homo sapiens) [2]) was 16% and the IC50 (HeLa [1]) was 0.28 µM.
`COc1ccc(-c2ccnc3nc(-c4cc(OC)c(OC)c(OC)c4)nn23)cc1Cl` showed an IC50 (HeLa [1]) of over 30 µM.
`COc1cc(-c2ccnc3nc(-c4ccc(C)cc4)nn23)cc(OC)c1OC` gave an IC50 (HeLa [1]) of over 30 µM.
`COc1cc(-c2nc3nccc(-c4cccc5ccccc45)n3n2)cc(OC)c1OC` showed an IC50 (HeLa [1]) of 28.6 µM.
For `COc1cc(-c2nc3nccc(-c4ccco4)n3n2)cc(OC)c1OC`, the IC50 (HeLa [1]) was over 30 µM.
Work on `COc1ccc(/C=C\c2cc(OC)c(OC)c(OC)c2)cc1O` [COMBRETASTATIN A4] yielded an IC50 (HepG2) of 5.29 µM and an IC50 (T47D) of 0.027 µM.
`COc1cc(-c2nc3nccc(-c4cccs4)n3n2)cc(OC)c1OC` showed an IC50 (HeLa [1]) of over 30 µM.
In the case of `COc1cc(-c2nc3nccc(-c4cccnc4)n3n2)cc(OC)c1OC`, the IC50 (HeLa [1]) is reported as over 30 µM.
Work on `COc1cc(-c2nc3nccc(-c4ccc(N)cc4)n3n2)cc(OC)c1OC` yielded an IC50 (HeLa [1]) of 29.9 µM.
For `COc1ccc(-c2ccnc3nc(-c4cc(OC)c(OC)c(OC)c4)nn23)cc1OC`, the IC50 (HeLa [1]) was over 30 µM.
`COc1cc(-c2nc3nccc(-c4ccc([N+](=O)[O-])cc4)n3n2)cc(OC)c1OC` was tested, and the IC50 (HeLa [1]) was over 30 µM.
`COc1cc(-c2ccnc3nc(-c4ccc(Cl)c(Cl)c4)nn23)cc(OC)c1OC` showed an IC50 (HeLa [1]) of over 30 µM.
With `COc1ccc(-c2nc3nccc(-c4cc(OC)c(OC)c(OC)c4)n3n2)cc1O` the Activity (HeLa [3]) was 10.5%, the Activity (HeLa [4]) was “Active” and the Activity (HeLa [5]) was 0.329%. It also gave an Activity (HeLa [6]) of 22.81%, an Activity (HeLa [7]) of 8.5% and an Activity (HeLa [8]) of 8.85%. The Activity (HeLa [9]) was 19.3%, the Activity (HeLa [10]) was 46.82% and the Activity (HeLa [11]) was 66.03%. For the same compound, the IC50 (HCT-116) was 18.4 µM, the IC50 (A549) was 6.05 µM and the IC50 (HT-29) was 0.24 µM. The IC50 (Tubulin) was 1.3 µM, the Activity (HeLa [12]) was 17.79% and the Activity (HeLa [13]) was 27.84%. The IC50 (HepG2) was 14.7 µM, the Activity (HeLa [14]) was 16.18% and the Activity (HeLa [15]) was 5.61%. For the same compound, the Activity (HeLa [16]) was “Dose-Dependent Effect”, the Activity (HeLa [17]) was 49.85% and the IC50 (HEK293) was over 100 µM. It also gave an IC50 (T47D) of 3.49 µM, an Activity (HeLa [18]) of 1.07% and an Activity (HeLa [19]) of 2.37%. The Activity (HeLa [20]) was 29.01%, the Activity (HeLa [21]) was “inactive” and the Activity (HeLa [22]) was 14.3%. The inhibition (Tubulin (Homo sapiens) [23]) was “Dose-Dependent Effect”, the inhibition (Tubulin (Homo sapiens) [2]) was 94% and the Activity (HeLa [24]) was 24.67%. For the same compound, the Activity (HeLa [25]) was “Active” and the IC50 (HeLa [1]) was 0.06 µM.
